Screening data deposited in PubChem BioAssay by several laboratories.
Compounds with a hit are over-represented: about 5.1% of the library has one in this group of screens.
STAT3 activator: IL-6 driven STAT3 reporter potentiators, primary screen, U3A cells, luciferase, luminescence, MLSCN library | IL-6 STAT3-luciferase reporter; 100% = signal with IL-6 EC80 alone | activation (% of control), % at 5.6 µM | hit rate 0.91% among 190,000 | AID 871, 2007;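 active = activation above the screen-wide mean of compound activation plus 3 SD, cut at about 130% in these data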
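Material: STAT1-lacking human U3A cells, STAT3 luciferase reporter | Benchmarks: IL-6-only wells as 100% reference | Probe or stimulus: IL-6 (33 ng/mL) | Timing: Compound 1 h, then IL-6 6 h at 37 °C | Detection: Luminescence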
APP 5'UTR act: activators of APP 5'UTR luciferase reporter, primary screen, SH-SY5Y cells. hit rate 1% among 190,000. activation, % at 2 µM. SH-SY5Y APP 5'UTR luciferase reporter, luminescence; zero percent = DMSO vehicle wells. AID 1276, 2008;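 active = activation above a set limit, based on mean plus 3 SD of controls, cut at about 140% in these data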
STAT1 activator: STAT1 signaling activators, primary screen, cell-based, HTS, luciferase reporter | AID 932, 2007 | hit rate 2.6% among 200,000 | activation (% of control), % at 5.5 µM | NIH 3T3 STAT1-luciferase reporter, IFN-gamma, luminescence; 100% = IFN-gamma alone, no compound;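 active = activation above the screen-wide mean activation plus 3 SD, cut at about 130% in these data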
STAT1 inh: STAT1 signaling inhibitors, primary screen, cell-based, HTS, luciferase reporter; NIH 3T3 STAT1-luciferase reporter, IFN-gamma, luminescence; inhibition, % at 5.5 µM; hit rate 0.35% among 200,000; AID 920, 2007;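 active = inhibition above a set limit, the mean inhibition across all tested compounds plus 3 SD, cut at about 34% in these data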
STAT3 inh-1: IL-6 driven STAT3 reporter inhibitors, primary screen, U3A cells, luciferase, luminescence, MLSCN library; inhibition, % at 5.5 µM; IL-6 STAT3-luciferase reporter; host cell line lacks STAT1; hit rate 0.89% among 190,000;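 active = inhibition above the mean inhibition across all screened compounds plus 3 SD, cut at about 44% in these data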
NF-kB neuron act: activators of NF-kB expression in neurons, primary screen, cell-based, HTS; human neuronal cells, NF-kB reporter expression; hits give high values; fold change at 12.5 µM; hit rate 1.6% among 190,000; AID 1239, 2008; in the data active = fold change above about 3.3
STAT3 inh-2: STAT3 reporter inhibitors, retest of hits, confirmation, U3A cells, luciferase, luminescence; shares compounds with STAT3 inh-1; IL-6 STAT3 luciferase reporter; cell line lacks STAT1; hit rate 45% among 1,200; inhibition, % at 5.7 µM;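 active = inhibition above the hit cutoff computed for the primary STAT3 screen, cut at about 44% in these data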
NFkB inh 2: NF-kB reporter inhibitors in human cells, confirmation, counter-screen for STAT3 inhibitor project, cell-based, HEK293T, luciferase, TNF-alpha stimulus. hit rate 36% among 1,200. inhibition, % at 5.7 µM. TNF-alpha induced. shares compounds with STAT3 inh-1;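 active = inhibition above the mean of solvent-only control wells plus 3 SD, cutoff set per campaign, cut at about 13% in these data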
STAT1 inh STAT3c: STAT1 reporter inhibitors, IFN-gamma induced, confirmation, counter-screen for STAT3 inhibitor project, cell-based, NIH 3T3, luciferase luminescence | shares compounds with STAT3 inh-1 | NIH 3T3 STAT1-luciferase reporter | inhibition, % at 5.7 µM | hit rate 27% among 1,200 | AID 1317, 2008;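 active = inhibition above the mean plus 3 SD of solvent-only control wells, limit set per screening run, cut at about 16% in these data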
STAT1 act conf: STAT1 signaling activators, confirmation, cell-based, HTS, luciferase reporter; hit rate 97% among 1,200; NIH 3T3 STAT1-luciferase reporter, IFN-gamma potentiation, luminescence; 100% = IFN-gamma EC80 alone, no compound; activation (% of control), % at 5.7 µM; shares compounds with STAT1 activator;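 active = activation above a set limit carried over from the earlier primary STAT1 screen, cut at about 140% in these data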
NFkB act STAT1ct: NF-kB reporter activators, TNF-alpha stimulated, counter-screen for STAT1 activator project, cell-based, HEK293T, luciferase luminescence; shares compounds with STAT1 activator; 100% = TNF-alpha with vehicle only; activation (% of control), % at 5.7 µM; hit rate 43% among 1,200; AID 1306, 2008;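 active = activation above the mean of solvent-only control wells plus 3 SD, set per campaign, cut at about 130% in these data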;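 also: TNF-alpha given at a submaximal dose yielding about 80% of full reporter signal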
STAT3 act 2: STAT3 reporter activation by STAT1 hits, confirmation, counter-screen for STAT1 activator project, U3A cells, luciferase, luminescence; IL-6; cells lack STAT1; 100 = IL-6 alone, no compound effect; AID 1316, 2008; shares compounds with STAT1 activator; activation (% of control), % at 5.7 µM; hit rate 46% among 1,200;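 active = activation above the solvent-only control well mean plus 3 SD, set per plate batch, cut at about 110% in these data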;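 also: higher means more STAT3 reporter activation so hits are non-selective activators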
Large screens that a line does not name were inactive (follow-up assays come after a bar, where shown).

O=[N+]([O-])c1ccc2nc(-c3ccc(OC(F)F)cc3)cn2c1	STAT3 inh-1 66, NF-kB neuron act 3.5 | STAT3 inh-2 inactive | NFkB inh 2 inactive | STAT1 inh STAT3c inactive
CCCCCCC(=O)NNC(=O)c1c(O)c2ccccc2n(CCC)c1=O	none
Fc1cccc(F)c1/C=C/c1ccc2ccccc2n1	APP 5'UTR act 166, STAT3 inh-1 56, NF-kB neuron act 4.4 | STAT3 inh-2 inactive | NFkB inh 2 23 | STAT1 inh STAT3c inactive
O=C(CCc1ccccc1)Nc1ccccc1	none
C=CCOc1c(Br)cc(/C=N/Nc2ccc(C(=O)O)cc2)cc1OCC	none
COc1ccc(Cn2c(=O)c3cccnc3n(Cc3ccc([N+](=O)[O-])cc3)c2=O)cc1	none
Cc1ccc(C)c(C(=O)COC(=O)c2cccc(N3C(=O)c4c(C)nc5ccccc5c4C3=O)c2)c1	APP 5'UTR act 141.2, STAT3 inh-1 49.5 | STAT3 inh-2 45.3 | NFkB inh 2 29.3 | STAT1 inh STAT3c 43.8
Cc1nn2cc(-c3ccccc3)nc2s1	STAT1 activator 144.2, STAT3 inh-1 52.2, NF-kB neuron act 5.4 | STAT3 inh-2 inactive | NFkB inh 2 inactive | STAT1 inh STAT3c inactive
Cc1ccc(-c2nc3cc(N)ccc3o2)cc1	STAT3 inh-1 59, NF-kB neuron act 5.4 | STAT3 inh-2 inactive | NFkB inh 2 inactive | STAT1 inh STAT3c inactive
COc1ccc2nc(NC(=S)N(C)C)sc2c1	STAT1 activator 171, STAT3 inh-1 44, NF-kB neuron act 11 | STAT3 inh-2 inactive | NFkB inh 2 inactive | STAT1 inh STAT3c inactive | STAT1 act conf 257 | NFkB act STAT1ct inactive | STAT3 act 2 inactive
COc1ccc(-c2cc(C)nc3c(-c4ccccc4)cnn23)cc1	APP 5'UTR act 168, STAT1 activator 167, STAT3 inh-1 51 (no result: NF-kB neuron act) | STAT3 inh-2 inactive | NFkB inh 2 inactive | STAT1 inh STAT3c inactive | STAT1 act conf 266 | NFkB act STAT1ct inactive | STAT3 act 2 inactive
CC1CCCCC1NC(=O)c1cc2ccccc2o1 (stereo not drawn)	none
O=C(Nc1nc2c(s1)CCCC2)c1ccc(Br)o1	APP 5'UTR act 163, STAT1 activator 165, STAT3 inh-1 46, NF-kB neuron act 6.2 | STAT3 inh-2 inactive | NFkB inh 2 inactive | STAT1 inh STAT3c inactive | STAT1 act conf 217 | NFkB act STAT1ct inactive | STAT3 act 2 inactive
O=C(Nc1ccccc1)c1cc2ccccc2o1	APP 5'UTR act 230, STAT1 activator 153, STAT3 inh-1 44, NF-kB neuron act 8.8 | STAT3 inh-2 inactive | NFkB inh 2 inactive | STAT1 inh STAT3c inactive | STAT1 act conf 227 | NFkB act STAT1ct 134 | STAT3 act 2 inactive
CCc1cc(-c2n[nH]c(C)c2Oc2ccc(C(C)C)cc2)c(O)cc1O	none
CCOc1cc(CNC2CCCC2)ccc1OCc1ccccc1Cl	none
NC(=O)c1ccsc1NC(=O)C1CCCN1S(=O)(=O)c1ccc(Cl)cc1 (stereo not drawn)	none
Cc1ccc2nc(-c3ccc(NC(=O)COC(=O)c4ccc([N+](=O)[O-])o4)cc3)sc2c1	STAT1 activator 155, STAT3 inh-1 55, NF-kB neuron act 6 | STAT3 inh-2 inactive | NFkB inh 2 inactive | STAT1 inh STAT3c inactive | STAT1 act conf 170 | NFkB act STAT1ct inactive | STAT3 act 2 inactive
Cc1ccc2nc(NC(=O)CSCC(=O)OCC(=O)c3ccccc3)sc2c1	STAT3 inh-1 51 | STAT3 inh-2 57 | NFkB inh 2 23 | STAT1 inh STAT3c 24
Cc1nn2cc(-c3ncc(C(F)(F)F)cc3Cl)cnc2c1Br	APP 5'UTR act 504.7, STAT1 activator 128.8, STAT3 inh-1 47.1 | STAT3 inh-2 46.9 | NFkB inh 2 inactive | STAT1 inh STAT3c inactive
COc1cc(CNCc2ccccn2)ccc1OCc1cccc(Cl)c1	none
CCOC(=O)C1=NNC2(c3ccc(C)cc3)C(=O)N(c3ccc(Cl)cc3)C(=O)C12 (stereo not drawn)	none
c1ccc(-c2noc(-c3ccc4ccccc4c3)n2)cc1	APP 5'UTR act 150, STAT1 activator 151, STAT3 inh-1 57 | STAT3 inh-2 inactive | NFkB inh 2 inactive | STAT1 inh STAT3c inactive | STAT1 act conf 184 | NFkB act STAT1ct inactive | STAT3 act 2 inactive
CCCCc1ccc(-c2ccc(C)cc2O)nc1	APP 5'UTR act 203, STAT1 activator 156, STAT3 inh-1 51, NF-kB neuron act 7.2 | STAT3 inh-2 inactive | NFkB inh 2 inactive | STAT1 inh STAT3c inactive | STAT1 act conf 198 | NFkB act STAT1ct inactive | STAT3 act 2 inactive
O=C(N/N=C1\CCCc2ccccc21)c1ccc([N+](=O)[O-])cc1	none
Clc1ccc(COn2c(-c3ccc(Cl)cc3)nc3ccccc32)cc1	none (no result: APP 5'UTR act)
O=S(=O)(NCc1ccncc1)c1ccc(Br)s1	STAT3 inh-1 83 | STAT3 inh-2 80 | NFkB inh 2 27 | STAT1 inh STAT3c 27
